For series [1], the system named is Staphylococcus aureus. Put plainly: Antibacterial activity against multidrug-resistant Staphylococcus aureus WIS cultured in MHB medium assessed as reduction in bacterial growth incubated for 24 hrs by microdilution susceptibility test. It is filed as functional. In a few lines:
(§1)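 Broth microdilution per CLSI M07-A9 (modified). Working solutions made from concentrated DMSO stocks kept at r.t., diluted in double-distilled water, final DMSO <1%. Inoculum 1–1.2 x 10⁶ cells/mL in Mueller-Hinton broth, mixed 1:1 with compound. 37 °C, 24 h, four parallels. Read as OD₆₀₀. Where precipitation left residual OD, the point of major OD decrease was taken as the inhibitory concentration.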
On the technique in general: Dilution methods test growth across graded concentrations, often in twofold steps.

Series [2] has as its system Escherichia coli. Put plainly: Antibacterial activity against multidrug-resistant Escherichia coli 50639799 producing Verona integron encoded metallo beta-lactamse-29 cultured in MHB medium assessed as reduction in bacterial growth incubated for 24 hrs by microdilution susceptibility test. It counts as functional. To be noted: Escherichia coli, 50639799, 24 h. The method, boiled down: as §1

Series [3] deals with Corynebacterium glutamicum. Kind of series: Antibacterial activity against Corynebacterium glutamicum ATCC 13032 cultured in MHB medium assessed as no bacterial growth incubated at 20 degC for 24 hrs by microdilution susceptibility test. It counts as functional. The settings on record: ATCC 13032, 24 h. The method, boiled down:
(§2)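 Broth microdilution per CLSI M07-A9 with modifications. Inoculum about 2.5–3 x 10⁴ cells/mL in Mueller-Hinton broth, mixed 1:1 with test derivative. DMSO stocks diluted in double-distilled water, final DMSO <1%. Incubation 24 h at 37 °C (20 °C for C. glutamicum). Growth and sterility controls included; oxytetracycline reference.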

Series [4] can be described thus: Selectivity index, ratio of EC50 for hemolytic activity against human RBC to MIC for antibacterial activity against Escherichia coli ATCC 25922. To be noted: human red blood cells (RBC). It is filed as toxicity. The method, boiled down:
(§3)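 Selectivity index is the RBC haemolysis EC50 divided by the MIC against the E. coli or S. aureus reference strain.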

For series [5], the system named is Acinetobacter baumannii. Put plainly: Antibacterial activity against multidrug-resistant Acinetobacter baumannii K47-42 producing oxcillinase-23 cultured in MHB medium assessed as reduction in bacterial growth incubated for 24 hrs by microdilution susceptibility test. It is filed as functional. The settings on record: K47-42, 24 h. The method, boiled down: as §1

For series [6], the system named is Klebsiella pneumoniae. Kind of series: Antibacterial activity against multidrug-resistant Klebsiella pneumoniae 50667959 producing Verona integron encoded metallo beta-lactamse-1 cultured in MHB medium assessed as reduction in bacterial growth incubated for 24 hrs by microdilution susceptibility test. It counts as functional. To be noted: Klebsiella pneumoniae, 50667959, 24 h. In a few lines: as §1

For series [7], the system named is Staphylococcus aureus. Kind of series: Antibacterial activity against multidrug-resistant Staphylococcus aureus IHT 99040 cultured in MHB medium assessed as reduction in bacterial growth incubated for 24 hrs by microdilution susceptibility test. It is filed as functional. The settings on record: IHT 99040, 24 h. In a few lines: as §1
Series [8] concerns Pseudomonas aeruginosa. Put plainly: Antibacterial activity against multidrug-resistant Pseudomonas aeruginosa K44-24 producing imipenem-type carbapenemase-14 cultured in MHB medium assessed as reduction in bacterial growth incubated for 24 hrs by microdilution susceptibility test. It counts as functional. To be noted: K44-24, 24 h. The method, boiled down:
as §1

Series [9] concerns Escherichia coli. Kind of series: Antibacterial activity against multidrug-resistant Escherichia coli 50579417 producing oxcillinase-48 cultured in MHB medium assessed as reduction in bacterial growth incubated for 24 hrs by microdilution susceptibility test. It counts as functional. The settings on record: Escherichia coli, 50579417, 24 h. In a few lines:
as §1

In the next series the test system is Erythrocyte. Kind of series: Hemolytic activity against human RBC incubated for 1 hr. It counts as cell-based. In a few lines:
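Heparinized human blood washed three times in warm PBS and set to 10% hct. Erythrocytes at 1% v/v final, with compound in PBS (DMSO <1%), shaken 1 h at 37 °C and then centrifuged. Supernatant absorbance read at 405 and 545 nm after PBS background subtraction. Haemolysis taken relative to 1% Triton X-100. Three independent replicates, EC50 averaged.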

The subject of series [10] is Pseudomonas aeruginosa. Kind of series: Antibacterial activity against multidrug-resistant Pseudomonas aeruginosa 50692172 producing New Delhi metallo-beta-lactamase-1 cultured in MHB medium assessed as reduction in bacterial growth incubated for 24 hrs by microdilution susceptibility test. It counts as functional. To be noted: Pseudomonas aeruginosa, 50692172, 24 h. The method, boiled down: as §1

In series [11] the test system is Pseudomonas aeruginosa. Put plainly: Antibacterial activity against multidrug-resistant Pseudomonas aeruginosa 50692520 producing Verona integron encoded metallo beta-lactamse cultured in MHB medium assessed as reduction in bacterial growth incubated for 24 hrs by microdilution susceptibility test. It counts as functional. The settings on record: Pseudomonas aeruginosa, 50692520, 24 h. In a few lines: as §1

The subject of series [12] is Klebsiella pneumoniae. Kind of series: Antibacterial activity against multidrug-resistant Klebsiella pneumoniae K47-25 producing carbapenemase-2 cultured in MHB medium assessed as reduction in bacterial growth incubated for 24 hrs by microdilution susceptibility test. To be noted: K47-25, 24 h. It counts as functional. The method, boiled down:
as §1

Series [13] relates to Enterococcus faecium. Put plainly: Antibacterial activity against multidrug-resistant Enterococcus faecium 50901530 cultured in BHIB medium assessed as reduction in bacterial growth incubated for 24 hrs by microdilution susceptibility test. It counts as functional. To be noted: Enterococcus faecium, 50901530, 24 h. In a few lines: (§4)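 Enterococci grown in Brain Heart Infusion broth, otherwise broth microdilution per CLSI M07-A9 (modified). Concentrated DMSO stocks kept at r.t. and diluted in double-distilled water, final DMSO <1%. Inoculum 1–1.2 x 10⁶ cells/mL mixed 1:1 with compound. 37 °C, 24 h, four parallels. OD₆₀₀ read-out, lowest concentration with no growth.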

Series [14] can be described thus: Selectivity index, ratio of EC50 for hemolytic activity against human RBC to MIC for antibacterial activity against Staphylococcus aureus ATCC 9144. To be noted: human red blood cells (RBC). It is filed as toxicity. The method, boiled down: as §3
Series [15] concerns Klebsiella pneumoniae. Kind of series: Antibacterial activity against multidrug-resistant Klebsiella pneumoniae K66-45 producing New Delhi metallo-beta-lactamase-1 cultured in MHB medium assessed as reduction in bacterial growth incubated for 24 hrs by microdilution susceptibility test. To be noted: K66-45, 24 h. It counts as functional. In a few lines: as §1
Series [16] concerns Klebsiella pneumoniae. Kind of series: Antibacterial activity against multidrug-resistant Klebsiella pneumoniae 50531633 producing New Delhi metallo-beta-lactamase-1 and oxcillinase-181 cultured in MHB medium assessed as reduction in bacterial growth incubated for 24 hrs by microdilution susceptibility test. It is filed as functional. The settings on record: Klebsiella pneumoniae, 50531633, 24 h. In a few lines:
as §1

Series [17] deals with Acinetobacter baumannii. Put plainly: Antibacterial activity against multidrug-resistant Acinetobacter baumannii K55-13 producing oxcillinase-24 cultured in MHB medium assessed as reduction in bacterial growth incubated for 24 hrs by microdilution susceptibility test. The settings on record: K55-13, 24 h. It counts as functional. In a few lines: as §1
In series [18] the test system is Pseudomonas aeruginosa. Kind of series: Antibacterial activity against Pseudomonas aeruginosa PA01 DSM 19880 (ATCC 15692) cultured in MHB medium assessed as no bacterial growth incubated at 37 degC for 24 hrs by microdilution susceptibility test. It counts as functional. To be noted: PAO1 DSM 19880 (ATCC 15692). In a few lines: as §2
The test system of series [19] is Escherichia coli. Put plainly: Antibacterial activity against multidrug-resistant Escherichia coli 50857972 producing imipenem-type carbapenemase-26 cultured in MHB medium assessed as reduction in bacterial growth incubated for 24 hrs by microdilution susceptibility test. The settings on record: Escherichia coli, 50857972, 24 h. It counts as functional. The method, boiled down:
as §1

The test system of series [20] is Acinetobacter baumannii. Kind of series: Antibacterial activity against multidrug-resistant Acinetobacter baumannii K44-35 producing oxcillinase-23 cultured in MHB medium assessed as reduction in bacterial growth incubated for 24 hrs by microdilution susceptibility test. It counts as functional. To be noted: K44-35, 24 h. In a few lines:
as §1

Series [21] deals with Escherichia coli. Put plainly: Antibacterial activity against multidrug-resistant Escherichia coli 50739822 producing New Delhi metallo-beta-lactamase-1 cultured in MHB medium assessed as reduction in bacterial growth incubated for 24 hrs by microdilution susceptibility test. It counts as functional. To be noted: Escherichia coli, 50739822, 24 h. The method, boiled down:
as §1

The test system of series [22] is Enterococcus faecium. Put plainly: Antibacterial activity against multidrug-resistant Enterococcus faecium 50758899 cultured in BHIB medium assessed as reduction in bacterial growth incubated for 24 hrs by microdilution susceptibility test. It counts as functional. The settings on record: Enterococcus faecium, 50758899, 24 h. The method, boiled down: as §4

Drawing on ChEMBL document CHEMBL4311965, “Antimicrobial activity of amphipathic α,α-disubstituted β-amino amide derivatives against ESBL - CARBA producing multi-resistant bacteria; effect of halogenation, lipophilicity and cationic character” (Eur J Med Chem, 2019), this text covers MIC, selectivity ratio and EC50 for 2 compounds.

In brackets after ≈: the same amount, converted by molar mass.

`NCCNCC(CN)(Cc1cc(Br)cc(Br)c1)Cc1cc(Br)cc(Br)c1`: the MIC (usually the lowest concentration found to suppress growth) in the series on Staphylococcus aureus [1] was 8 µg/mL (≈ 13 µM); with Escherichia coli [2], 8 µg/mL (≈ 13 µM); in [3], 1 µg/mL (≈ 1.63 µM); in the series with Acinetobacter baumannii [5] it was 16 µg/mL (≈ 26.1 µM); in the series on Klebsiella pneumoniae [6], 16 µg/mL (≈ 26.1 µM); in the series on Staphylococcus aureus [7] it was 8 µg/mL (≈ 13 µM). Moreover, the MIC in the series with Pseudomonas aeruginosa [8] is 16 µg/mL (≈ 26.1 µM); in the series with Escherichia coli [9], 16 µg/mL (≈ 26.1 µM); with Pseudomonas aeruginosa [10], 32 µg/mL (≈ 52.2 µM); with Pseudomonas aeruginosa [11] it was 32 µg/mL (≈ 52.2 µM); in the series on Klebsiella pneumoniae [12], 8 µg/mL (≈ 13 µM); with Enterococcus faecium [13] it was 4 µg/mL (≈ 6.52 µM). Further, the minimal inhibitory concentration (MIC) in the series on Klebsiella pneumoniae [15] worked out at 8 µg/mL (≈ 13 µM); with Klebsiella pneumoniae [16] it was 8 µg/mL (≈ 13 µM); with Acinetobacter baumannii [17], 8 µg/mL (≈ 13 µM); with Pseudomonas aeruginosa [18] it was 4 µg/mL (≈ 6.52 µM); with Escherichia coli [19] it was 8 µg/mL (≈ 13 µM); in the series with Acinetobacter baumannii [20], 8 µg/mL (≈ 13 µM). Also, the minimum inhibitory concentration (MIC) stood at 8 µg/mL (≈ 13 µM) with Escherichia coli [21] and 4 µg/mL (≈ 6.52 µM) with Enterococcus faecium [22]. In addition, the selectivity ratio is 6 in series [4] and 12 in series [14]. Further, a half-maximal response with Erythrocyte (EC50) required 24 µg/mL (≈ 39.1 µM).

Turning to `NCCNCC(CN)(Cc1ccccc1Br)Cc1ccccc1Br`, the MIC came out at 8 µg/mL (≈ 17.6 µM) in the series on Staphylococcus aureus [1]; 16 µg/mL (≈ 35.1 µM) in the series with Escherichia coli [2]; 2 µg/mL (≈ 4.39 µM) in series [3]; 16 µg/mL (≈ 35.1 µM) in the series on Acinetobacter baumannii [5]; 16 µg/mL (≈ 35.1 µM) in the series with Klebsiella pneumoniae [6]; 8 µg/mL (≈ 17.6 µM) in the series on Staphylococcus aureus [7]. For the same compound, the MIC in the series with Pseudomonas aeruginosa [8] was 32 µg/mL (≈ 70.3 µM); in the series on Escherichia coli [9], 16 µg/mL (≈ 35.1 µM); in the series on Pseudomonas aeruginosa [10] it was 32 µg/mL (≈ 70.3 µM); in the series on Pseudomonas aeruginosa [11], 16 µg/mL (≈ 35.1 µM); in the series on Klebsiella pneumoniae [12], 16 µg/mL (≈ 35.1 µM); in the series on Enterococcus faecium [13], 16 µg/mL (≈ 35.1 µM). Moreover, the MIC in the series with Klebsiella pneumoniae [15], with Klebsiella pneumoniae [16], in the series on Acinetobacter baumannii [17], in the series on Pseudomonas aeruginosa [18], with Escherichia coli [19] and in the series with Acinetobacter baumannii [20] was 16 µg/mL (≈ 35.1 µM) in each case. The minimal inhibitory concentration (MIC) with Escherichia coli [21] and in the series with Enterococcus faecium [22] was 16 µg/mL (≈ 35.1 µM) throughout. In addition, the selectivity ratio in series [4] and in series [14] was 13 in each case. Moreover, the EC50 (usually the midpoint of the concentration-response curve) in the series with Erythrocyte amounted to 209 µg/mL (≈ 459 µM).
